This passage reports k obsd and MIC results from ChEMBL document CHEMBL3243941, “Hydrolysis of 3-chloro-3-cephems. Intramolecular nucleophilic attack in cefaclor” (J Med Chem, 1977).

In brackets after ≈: the same amount, converted by molar mass.

Data set [1] can be described thus: Hydrolytic stability of the compound assessed as beta-lactum ring opening rate at pH 10 at 35 degC by UV method. The note with it: buffer. Format: physicochemical. In outline: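 Pseudo-first-order rate constants for β-lactam ring opening, measured by UV at pH 10.0 and 35 °C and reported as k_obsd (s−1).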
The subject of data set [2] is Klebsiella pneumoniae. Briefly: Antibacterial activity against Klebsiella pneumoniae X26 assessed as growth inhibition. In kind it is functional.
Data set [3] deals with Klebsiella aerogenes. The data set is described as follows: Antibacterial activity against Enterobacter aerogenes X68 assessed as growth inhibition. Format: functional.
Data set [4] is described as follows: Antibacterial activity against Salmonella heidelberg X514 assessed as growth inhibition. In kind it is functional, Salmonella enterica subsp. enterica serovar Heidelberg. The conditions noted are these: Salmonella enterica.
For data set [5], the system named is Shigella sp. Briefly: Antibacterial activity against Shigella sp. N9 assessed as growth inhibition. Format: functional.
In data set [6] the test system is Escherichia coli. Briefly: Antibacterial activity against Escherichia coli N10 assessed as growth inhibition. Format: functional.

For the compound `O=C(Cc1cccs1)N[C@@H]1C(=O)N2C(C(=O)O)=C(Cl)CS[C@H]12`, in data set [1], the k obsd was found to be 0.000131 s⁻¹. Besides, the MIC in data set [2] amounted to 0.8 µg/mL (≈ 2.23 µM); in data set [3] it was 0.9 µg/mL (≈ 2.51 µM); in data set [4] it was 0.9 µg/mL (≈ 2.51 µM); in data set [5], 17.5 µg/mL (≈ 48.8 µM); in data set [6], 21.2 µg/mL (≈ 59.1 µM).

Consider `CC1=C(C(=O)O)N2C(=O)[C@@H](NC(=O)Cc3cccs3)[C@H]2SC1`, for which the k obsd in data set [1] was 1.07e-05 s⁻¹. The MIC worked out at 10 µg/mL (≈ 29.5 µM) in data set [2]; 30 µg/mL (≈ 88.6 µM) in data set [3]; 29 µg/mL (≈ 85.7 µM) in data set [4]; 120 µg/mL (≈ 355 µM) in data set [5]; 116 µg/mL (≈ 343 µM) in data set [6].

As to `O=C(COc1ccccc1)N[C@@H]1C(=O)N2C(C(=O)O)=C(Cl)CS[C@H]12`, the k obsd in data set [1] is 0.000183 s⁻¹.

As for `N[C@@H](C(=O)N[C@@H]1C(=O)N2C(C(=O)O)=C(Cl)CS[C@H]12)c1ccccc1` [CEFACLOR ANHYDROUS], the k obsd in data set [1] worked out at 0.000287 s⁻¹.

On to `CC(=O)OCC1=C(C(=O)O)N2C(=O)[C@@H](NC(=O)Cc3cccs3)[C@H]2SC1` [CEPHALOTHIN], for which the k obsd in data set [1] came out at 9.7e-05 s⁻¹. Moreover, the MIC in data set [2] was determined as 1 µg/mL (≈ 2.52 µM); in data set [3] it was 3 µg/mL (≈ 7.57 µM); in data set [4], 1 µg/mL (≈ 2.52 µM); in data set [5], 14 µg/mL (≈ 35.3 µM); in data set [6], 15 µg/mL (≈ 37.8 µM).
